Assay results from ChEMBL document CHEMBL4043283, “Discovery and Preclinical Development of IIIM-290, an Orally Active Potent Cyclin-Dependent Kinase Inhibitor” (J Med Chem, 2018).
Activity calls are given as the source filed them. The calls are words filed in the database; no cut-off is given here.

Tests used:
[1] = Tmax in Sprague-Dawley rat at 10 mg/kg, po by LC-MS/MS analysis; assay type: ADME, organism-based; details: in vivo
[2] = AUC in BALB/c mouse at 10 mg/kg, po by LC-MS/MS analysis; assay type: ADME, organism-based; details: in vivo
MIA PaCa-2 [3] = assay: Induction of apoptosis in human MIAPaCa2 cells assessed as caspase-3 cleavage by Western blot method; assay type: functional, cell-based
Summary of the method: (§1)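 Lysate protein quantified against a BSA standard; 70 μg resolved by SDS-PAGE, transferred to PVDF overnight at 4 °C, 30 V; blocked 1 h in 5% nonfat milk/TBST; primary antibodies 2–4 h, HRP anti-mouse secondary 1 h; ECL detection on X-ray film.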

Salmonella typhimurium = assay: Mutagenicity in Salmonella typhimurium TA102 at 50 ug/plate in presence of liver S9 fraction by Ames test; assay type: toxicity; details: salmonella enterica subsp. enterica serovar typhimurium
Liver [4] = assay: Intrinsic clearance in human liver S9 fraction assessed per mg of protein preincubated for 5 mins followed by NADPH addition measured after 30 mins by LC-MS/MS analysis; assay type: ADME, tissue-based; details: s9, 0.5 h
[5] = Intrinsic clearance in human liver microsomes assessed per mg of protein at 100 uM after 30 mins by LC-MS/MS analysis; assay type: ADME, microsome; details: read-out: CLH
[6] = test system: Tyrosine-protein kinase ABL1 (Homo sapiens), P00519 [H396P]; assay: Inhibition of partial length human ABL1 H396P mutant expressed in mammalian expression system at 0.5 uM by KINOMEscan method relative to control
Summary of the method: (§2)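 Competition binding screen (KINOMEscan) at 0.5 μM; primary binding read out as % of control, lower values indicating stronger interaction.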

[7] = Half life in human liver S9 fraction preincubated for 5 mins followed by NADPH addition measured after 30 mins by LC-MS/MS analysis; assay type: ADME, tissue-based
[8] = Intrinsic clearance in dog hepatocytes assessed per million cells at 3 uM after 180 mins by LC-MS/MS analysis; assay type: ADME, cell-based, Canis lupus familiaris, Hepatocyte; details: read-out: CLH
Summary of the method: (§3)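 Intrinsic clearance obtained from substrate disappearance over time, reported per mg protein (microsomes, S9) or per 10^6 cells (hepatocytes).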

Cytochrome P450 2C9 = Cytochrome P450 2C9 (Homo sapiens, UniProt P11712); assay: Inhibition of human CYP2C9 using fluorogenic substrate preincubated with co-factor for 10 mins followed by enzyme-substrate addition by fluorometric method; assay type: ADME
Chain of Cytochrome P450 2C9 (P11712 whole entry): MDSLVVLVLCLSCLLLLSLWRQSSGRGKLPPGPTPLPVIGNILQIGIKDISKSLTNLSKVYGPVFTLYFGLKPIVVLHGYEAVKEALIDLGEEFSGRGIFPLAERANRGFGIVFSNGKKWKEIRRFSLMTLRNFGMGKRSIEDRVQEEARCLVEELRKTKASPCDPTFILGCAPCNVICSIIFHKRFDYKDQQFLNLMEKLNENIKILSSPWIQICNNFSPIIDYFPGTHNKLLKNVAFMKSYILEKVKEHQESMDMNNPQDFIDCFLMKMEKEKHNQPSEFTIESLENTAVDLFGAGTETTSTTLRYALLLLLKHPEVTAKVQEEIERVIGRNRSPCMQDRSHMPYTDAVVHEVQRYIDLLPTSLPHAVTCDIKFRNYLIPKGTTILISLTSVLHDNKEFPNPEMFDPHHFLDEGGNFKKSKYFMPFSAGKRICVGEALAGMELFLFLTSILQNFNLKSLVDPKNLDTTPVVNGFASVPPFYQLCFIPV
Summary of the method: (§4)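 Cofactor plus test item or vehicle, in triplicate, preincubated 10 min at 37 °C; prewarmed enzyme–substrate mix added and incubated at 37 °C with shaking. Quench: acetonitrile (CYP2C19, CYP3A4) or 0.25 M Tris in 60% methanol (CYP2C9, CYP2D6). Metabolite fluorescence read; % inhibition computed against enzyme controls and enzyme-free blanks.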

MIA PaCa-2 [9] = assay: Growth inhibition of human MIAPaCa2 cells at 10 uM after 48 hrs by MTT assay relative to control; assay type: functional; details: MIA PaCa-2, 48 h, read-out: GI
Summary of the method: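 Single-concentration primary screen at 10 μM by MTT assay. Cells were NCI-sourced cancer lines grown in appropriate medium at 37 °C, 95% humidity, 5% CO2. Growth inhibition is expressed relative to control.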

MIA PaCa-2 [10] = assay: Antitumor activity against human MIAPaCa2 cells xenografted in CD1 nude mouse assessed as tumor growth inhibition at 25 mg/kg, po qd administered on day 10 to 25 post tumor inoculation; assay type: functional, organism-based
[11] = AUC (0 to t) in BALB/c mouse at 1 mg/kg, iv by LC-MS/MS analysis; assay type: ADME, organism-based; details: in vivo
[12] = Volume of distribution in BALB/c mouse at 1 mg/kg, iv by LC-MS/MS analysis; assay type: ADME, organism-based; details: in vivo
MIA PaCa-2 [13] = assay: Induction of apoptosis in human MIAPaCa2 cells assessed as PARP cleavage by Western blot method; assay type: functional, cell-based; summary of the method: as §1
[14] = Chemical stability of compound in SGF at pH 1.2 assessed as parent compound remaining after 8 hrs by HPLC method; assay type: physicochemical; details: read-out: Stability
[15] = Tmax in Sprague-Dawley rat at 3 mg/kg, po by LC-MS/MS analysis; assay type: ADME, organism-based; details: in vivo
MDA-MB-468 = assay: Growth inhibition of human MDA-MB-468 cells after 48 hrs by MTT assay; assay type: functional; details: MDA-MB-468, 48 h
Summary of the method: (§5)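 Cancer cell lines sourced from the National Cancer Institute (USA). Cells kept in appropriate growth medium at 37 °C, 95% humidity, 5% CO2. Antiproliferation read by tetrazolium (MTT) assay. GI50 values were determined only for compounds selected after an initial single-concentration screen.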

Liver [16] = assay: Drug uptake in Sprague-Dawley rat liver at 30 mg/kg, po after 8 hrs; assay type: ADME, organism-based; details: in vivo
[17] = Half life in BALB/c mouse at 3 mg/kg, po by LC-MS/MS analysis; assay type: ADME, organism-based; details: in vivo
Cytochrome P450 3A4 = Cytochrome P450 3A4 (Homo sapiens, UniProt P08684); assay: Inhibition of human CYP3A4 using fluorogenic substrate preincubated with co-factor for 10 mins followed by enzyme-substrate addition by fluorometric method; assay type: ADME; summary of the method: as §4
Chain of Cytochrome P450 3A4 (P08684 whole entry): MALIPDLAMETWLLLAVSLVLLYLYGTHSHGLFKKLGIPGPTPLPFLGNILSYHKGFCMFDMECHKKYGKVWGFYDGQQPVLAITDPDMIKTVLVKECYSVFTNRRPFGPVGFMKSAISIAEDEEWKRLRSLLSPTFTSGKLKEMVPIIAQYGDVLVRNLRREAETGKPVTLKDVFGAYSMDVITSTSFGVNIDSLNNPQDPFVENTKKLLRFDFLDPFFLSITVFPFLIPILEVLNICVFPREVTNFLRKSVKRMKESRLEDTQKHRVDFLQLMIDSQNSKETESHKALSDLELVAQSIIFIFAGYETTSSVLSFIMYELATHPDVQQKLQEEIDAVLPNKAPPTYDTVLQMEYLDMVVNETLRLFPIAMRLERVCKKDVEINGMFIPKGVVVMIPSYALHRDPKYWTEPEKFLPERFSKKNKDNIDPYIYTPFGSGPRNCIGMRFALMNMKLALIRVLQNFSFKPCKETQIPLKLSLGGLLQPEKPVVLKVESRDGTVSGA

[18] = target: Non-receptor tyrosine-protein kinase TYK2 (Homo sapiens) (UniProt P29597); assay: Inhibition of partial length wild type human Tyk2 expressed in mammalian expression system at 0.5 uM by KINOMEscan method relative to control; summary of the method: as §2
Chain of Non-receptor tyrosine-protein kinase TYK2 (Homo sapiens) (P29597 whole entry): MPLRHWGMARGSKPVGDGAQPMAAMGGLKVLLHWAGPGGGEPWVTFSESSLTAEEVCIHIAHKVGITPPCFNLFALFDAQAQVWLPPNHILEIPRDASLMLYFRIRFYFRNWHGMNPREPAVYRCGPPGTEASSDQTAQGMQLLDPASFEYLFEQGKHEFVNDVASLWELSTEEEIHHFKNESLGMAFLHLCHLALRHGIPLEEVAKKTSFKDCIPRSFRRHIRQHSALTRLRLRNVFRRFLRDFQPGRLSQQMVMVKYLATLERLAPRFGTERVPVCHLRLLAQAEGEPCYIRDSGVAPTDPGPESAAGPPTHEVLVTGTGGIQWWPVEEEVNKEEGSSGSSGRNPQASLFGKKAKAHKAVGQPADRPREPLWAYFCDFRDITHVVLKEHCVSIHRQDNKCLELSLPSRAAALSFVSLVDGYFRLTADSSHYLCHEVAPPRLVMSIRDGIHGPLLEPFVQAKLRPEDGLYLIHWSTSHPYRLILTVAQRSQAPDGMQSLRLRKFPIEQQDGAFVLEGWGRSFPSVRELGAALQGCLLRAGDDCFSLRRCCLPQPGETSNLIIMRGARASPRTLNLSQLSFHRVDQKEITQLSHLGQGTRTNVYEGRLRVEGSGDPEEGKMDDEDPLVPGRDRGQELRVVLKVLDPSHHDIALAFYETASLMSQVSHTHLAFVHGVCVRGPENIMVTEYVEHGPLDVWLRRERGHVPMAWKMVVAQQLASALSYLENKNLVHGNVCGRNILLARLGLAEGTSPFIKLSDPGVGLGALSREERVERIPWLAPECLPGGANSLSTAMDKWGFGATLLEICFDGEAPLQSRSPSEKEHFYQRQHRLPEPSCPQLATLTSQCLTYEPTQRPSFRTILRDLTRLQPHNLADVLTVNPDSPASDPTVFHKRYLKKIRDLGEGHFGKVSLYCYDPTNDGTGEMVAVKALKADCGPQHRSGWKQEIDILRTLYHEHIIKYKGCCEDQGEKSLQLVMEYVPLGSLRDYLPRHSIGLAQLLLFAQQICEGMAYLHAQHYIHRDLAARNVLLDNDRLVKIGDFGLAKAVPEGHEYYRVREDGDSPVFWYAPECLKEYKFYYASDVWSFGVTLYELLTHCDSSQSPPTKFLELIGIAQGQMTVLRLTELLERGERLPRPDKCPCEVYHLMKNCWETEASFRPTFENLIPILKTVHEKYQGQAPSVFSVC

[19] = n-octanol-water partition co-efficient, log P of compound by shake flask method; assay type: physicochemical
[20] = Ratio of Cmax in BALB/c mouse at 30 mg/kg, po to GI50 for human HL60 cells
[21] = Cmax in BALB/c mouse at 30 mg/kg, po by LC-MS/MS analysis; assay type: ADME, organism-based; set-up: dose 30 mg/kg, route oral; details: in vivo
DU-145 = assay: Growth inhibition of human DU145 cells after 48 hrs by MTT assay; assay type: functional; details: DU-145, 48 h; summary of the method: as §5
[22] = Half life in dog hepatocytes at 3 uM after 180 mins by LC-MS/MS analysis; assay type: ADME, cell-based, Canis lupus familiaris, Hepatocyte
CDK3/Cyclin E = CDK3/Cyclin E (Homo sapiens, UniProt Q00526); assay: Inhibition of CDK3/cyclin E (unknown origin) after 30 mins in presence of [33P]-gamma-ATP by filter binding assay; assay type: protein-complex assay
Chain of CDK3/Cyclin E (P24864 whole entry): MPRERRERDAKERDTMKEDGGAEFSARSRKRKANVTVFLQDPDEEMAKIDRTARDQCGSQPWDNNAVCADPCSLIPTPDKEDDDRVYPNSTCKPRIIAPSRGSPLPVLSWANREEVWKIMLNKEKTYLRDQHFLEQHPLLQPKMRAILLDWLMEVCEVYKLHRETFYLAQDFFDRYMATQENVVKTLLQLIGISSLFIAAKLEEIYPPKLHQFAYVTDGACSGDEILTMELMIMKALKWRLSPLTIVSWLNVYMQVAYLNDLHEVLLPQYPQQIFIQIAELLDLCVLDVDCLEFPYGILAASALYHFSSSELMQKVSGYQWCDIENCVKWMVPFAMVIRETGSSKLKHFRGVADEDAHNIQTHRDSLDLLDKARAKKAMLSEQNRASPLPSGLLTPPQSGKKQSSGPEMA
Chain of CDK3/Cyclin E (Q00526 whole entry): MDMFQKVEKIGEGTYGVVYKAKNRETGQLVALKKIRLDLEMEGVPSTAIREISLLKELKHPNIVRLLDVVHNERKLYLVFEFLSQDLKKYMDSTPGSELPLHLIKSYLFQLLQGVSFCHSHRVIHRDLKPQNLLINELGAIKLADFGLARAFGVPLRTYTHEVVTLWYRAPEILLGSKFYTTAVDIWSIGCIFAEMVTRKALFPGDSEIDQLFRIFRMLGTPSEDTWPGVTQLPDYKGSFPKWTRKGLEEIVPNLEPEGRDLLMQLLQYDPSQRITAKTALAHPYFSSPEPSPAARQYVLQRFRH

[23] = Chemical stability of compound in phosphate buffer at pH 4 assessed as parent compound remaining at 120 ug/ml after 24 hrs by HPLC method; assay type: physicochemical; details: read-out: Stability
[24] = Half life in rat liver S9 fraction preincubated for 5 mins followed by NADPH addition measured after 30 mins by LC-MS/MS analysis; assay type: ADME, tissue-based
Summary of the method: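 Parent loss followed over time to give half-life, with NADPH as cofactor for microsomal phase I metabolism.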

PANC-1 = assay: Growth inhibition of human PANC1 cells after 48 hrs by MTT assay; assay type: functional; details: PANC-1, 48 h; summary of the method: as §5
[25] = Protein binding in dog plasma at 3 uM after 5 hrs by equilibrium dialysis method; assay type: ADME, cell-free, Canis lupus familiaris; details: read-out: PPB (converted)
CYP3A4 = CYP3A4 (Homo sapiens, UniProt P08684); assay: Inhibition of human CYP3A4 at 2 uM using fluorogenic substrate after 5 mins by fluorometric method relative to control; assay type: ADME; details: probe fluorogenic substrate
Chain of CYP3A4 (P08684 whole entry): as the sequence (P08684 whole entry) above

T47D = assay: Growth inhibition of human T47D cells after 48 hrs by MTT assay; assay type: functional; summary of the method: as §5
[26] = Intrinsic clearance in human hepatocytes assessed per million cells at 3 uM after 180 mins by LC-MS/MS analysis; assay type: ADME, cell-based, Hepatocyte; details: read-out: CLH; summary of the method: as §3
[27] = Oral bioavailability in BALB/c mouse at 10 mg/kg by LC-MS/MS analysis; assay type: ADME, organism-based; details: in vivo

SMILES: CN1CC[C@H](c2c(O)cc(O)c3c(=O)cc(/C=C/c4c(Cl)cccc4Cl)oc23)[C@H](O)C1
- Tmax [1]: 1.75 h
- AUC [2]: 2.41 µM·h
- Activity (MIA PaCa-2 [3]): Dose-dependent effect
- Activity (Salmonella typhimurium): Non-Toxic
- CLint (Liver [4]): 19 µL/min/mg
- microsomal CLint at 100 µM [5]: < 8.6 µL/min/mg
- inhibition [6]: > 98%
- half-life [7]: 72 min
- hepatocyte CLint at 3 µM [8]: 12.3 µL/min/1e6 cells
- IC50 (Cytochrome P450 2C9): > 20 µM
- inhibition of growth at 10 µM (MIA PaCa-2 [9]): 88%
- TGI (MIA PaCa-2 [10]): inactive
- AUC(0-t) [11]: 0.525 µM·h
- Vd [12]: 26.2 L/kg
- Activity (MIA PaCa-2 [13]): Dose-dependent effect
- remaining at 8 h [14]: 100%
- Tmax [15]: 30 min
- GI50 (MDA-MB-468): 4 µM
- Drug uptake (Liver [16]): Active
- half-life [17]: 185 min
- IC50 (Cytochrome P450 3A4): > 20 µM
- inhibition [18]: > 98%
- logP [19]: 3.09
- Ratio [20]: 4
- Cmax [21]: 4.11 µM
- GI50 (DU-145): 5 µM
- half-life at 3 µM [22]: 281 min
- IC50 (CDK3/Cyclin E): > 1000 nM
- remaining at 24 h, 120 ug/ml [23]: 100%
- half-life [24]: 31 min
- GI50 (PANC-1): 4 µM
- fraction unbound at 5 h, 3 µM [25]: 0.05
- inhibition at 5 min, 2 µM (CYP3A4): 30%
- GI50 (T47D): 6 µM
- hepatocyte CLint at 3 µM [26]: 4.8 µL/min/1e6 cells
- bioavailability [27]: 70.7%
